Assay results published in PMC9260860 (Biochemistry, 2021).

Tests used:
[1] = target: T1, HpAFLDA (jhp0252) (Helicobacter pylori, UniProt Q9ZMG8); experiment: Enzymatic assay for HpAFLDA deaminase activity; assay type: biochemical, H. pylori strain J99; conditions: for fold difference of kcat/Km between AFL and adenosine: HpAFLDA, AFL greater than adenosine
T1 sequence (Q9ZMG8 1-409): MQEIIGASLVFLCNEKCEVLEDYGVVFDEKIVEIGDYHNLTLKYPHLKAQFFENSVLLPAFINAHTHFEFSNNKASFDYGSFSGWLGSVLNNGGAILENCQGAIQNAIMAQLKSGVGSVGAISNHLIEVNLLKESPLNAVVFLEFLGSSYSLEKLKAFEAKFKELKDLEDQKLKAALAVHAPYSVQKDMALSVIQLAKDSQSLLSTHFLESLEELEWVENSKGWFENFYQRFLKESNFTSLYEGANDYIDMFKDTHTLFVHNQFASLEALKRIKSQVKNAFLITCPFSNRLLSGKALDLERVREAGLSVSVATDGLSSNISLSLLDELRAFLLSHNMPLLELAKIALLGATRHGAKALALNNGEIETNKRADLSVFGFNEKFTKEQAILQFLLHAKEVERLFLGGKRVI

[2] = test system: H. pylori cells; experiment: Metabolism of AFL and FL by live H. pylori cell mixtures; assay type: cell-based, Helicobacter pylori; conditions: ~10^8 cells in PBS pH 7.0
In short: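 Live cells were taken from overnight cultures and washed twice with PBS. Incubations were started by adding 25 μM AFL or FL to ~10^8 cells in PBS (pH 7.0). Metabolites were extracted with ice-cold acetonitrile/methanol/water (40:40:20) containing 0.1 M formic acid and a deuterated SAM internal standard. Extracts were dried, redissolved in water, and quantified by reversed-phase LC-MS/MS (ESI−, MRM).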

[3] = test system: Sav2595, Acel0264, Dr0824, Nis0429; conditions: four enzymes, 30 °C; cited from earlier work
[4] = target: T2, HpMTAN (Helicobacter pylori, UniProt Q9ZMY2); experiment: AFL and FL hydrolysis by HpMTAN; assay type: biochemical
T2 sequence (Q9ZMY2 1-230): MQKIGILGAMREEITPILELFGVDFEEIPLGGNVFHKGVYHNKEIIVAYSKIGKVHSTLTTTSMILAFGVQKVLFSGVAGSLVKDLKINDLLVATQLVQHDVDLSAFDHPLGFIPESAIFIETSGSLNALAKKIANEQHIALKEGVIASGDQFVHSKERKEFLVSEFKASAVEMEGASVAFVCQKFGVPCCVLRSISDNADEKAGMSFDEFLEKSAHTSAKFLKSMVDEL

[5] = test system: H. pylori; experiment: Metabolite supplementation of the growth medium, effect on H. pylori cell growth; assay type: cell-based, Helicobacter pylori
[6] = target: T2, HpMTAN; assay type: biochemical
[7] = target: HpAFLDA (Helicobacter pylori, UniProt Q9ZMG8); experiment: HpAFLDA inhibition assay; assay type: biochemical, H. pylori strain J99
[8] = target: human adenosine deaminase (HsADA); conditions: cited from earlier work
[9] = test system: H. pylori J99; experiment: Inhibition of H. pylori growth in liquid culture; assay type: cell-based, Helicobacter pylori
[10] = test system: H. pylori cells; assay type: cell-based, Helicobacter pylori
[11] = substrate: C[C@H]1O[C@@H](n2cnc3c(N)ncnc32)[C@H](O)[C@@H]1O; experiment: Enzymatic assay for HpAFLDA deaminase activity; assay type: biochemical, H. pylori strain J99; conditions: other: deamination by HpAFLDA, 50 mM HEPES pH 7.0, 25 °C
[12] = substrate: Nc1ncnc2c1ncn2[C@@H]1O[C@H](CO)[C@@H](O)[C@H]1O; experiment: Enzymatic assay for HpAFLDA deaminase activity; assay type: biochemical, H. pylori strain J99; conditions: other: deamination by HpAFLDA, 50 mM HEPES pH 7.0, 25 °C
[13] = substrate: Nc1ncnc2c1ncn2[C@@H]1O[C@H](CCC(=O)c2cccc(C(=O)O)c2)[C@@H](O)[C@H]1O; experiment: Enzymatic assay for HpAFLDA deaminase activity; assay type: biochemical, H. pylori strain J99; conditions: other: deamination by HpAFLDA, 50 mM HEPES pH 7.0, 25 °C
[14] = substrate: Nc1ncnc2c1ncn2[C@@H]1O[C@H](CCC(=O)c2cccc(C(=O)O)c2)[C@@H](O)[C@H]1O; experiment: AFL and FL hydrolysis by HpMTAN; assay type: biochemical, Helicobacter pylori; conditions: other: hydrolysis by HpMTAN, 50 mM HEPES pH 7.0
[15] = deamination by HpAFLDA, 50 mM HEPES pH 7.0, 25 °C

In the case of Nc1ncnc2c1ncn2[C@@H]1O[C@H](CCC(=O)c2cccc(C(=O)O)c2)[C@@H](O)[C@H]1O [AFL, 6-Amino-6-deoxyfutalosine], the “fold difference of kcat/Km between AFL and adenosine” value [1] is reported as 26 fold, the kcat [1, 15] is reported as 0.62 s⁻¹ and the “conversion of the added metabolite by live H. pylori cells” value ([2]; 25 μM AFL) is reported as “readily converted AFL to FL and adenine”. The “catalytic efficiencies for AFL deamination” value [3] was 4.8 × 10^6 to 7.9 × 10^5 M^−1 s^−1, the “hydrolysis by HpMTAN (in words)” value [4] was “capable of catalyzing only AFL hydrolysis” and the “effect of supplementation on cell growth” value ([5]; 200 μM AFL in the growth medium, BTDIA used to stress MK biosynthesis) was “did not cause a significant impact on cell growth”.

In the case of 5′-methylthioadenosine [MTA], the “catalytic efficiency of MTA hydrolysis relative to AFL hydrolysis” value [6] is reported as over 100 fold.

In the case of OC[C@H]1O[C@@H](n2cnc3c2N=CNC[C@H]3O)[C@H](O)[C@@H]1O [(8R)-CF, Coformycin, reference compound], the Ki [7] is given as over 10 µM and the Ki values [8] is given as “submicromolar”.

For O=C(O)c1cccc(C(=O)CC[C@H]2O[C@@H](n3cnc4c(=O)[nH]cnc43)[C@H](O)[C@@H]2O)c1 [FL, futalosine], the “change of the FL concentration in live H. pylori cells” value ([2]; 25 μM FL) was “no significant changes”, the “hypoxanthine formation in live H. pylori cells” value ([2]; 25 μM FL) was “no hypoxanthine was formed” and the “hydrolysis by HpMTAN (in words)” value [4] was “not FL hydrolysis”. For the same molecule, the kcat ([4]; hydrolysis by HpMTAN, 50 mM HEPES pH 7.0) was under 1e-05 s⁻¹, the “effect of supplementation on cell growth” value ([5]; FL 1 to 200 μM) was “did not affect cell growth” and the “reversal of MTCF growth inhibition by supplementation” value ([9]; 50 μM FL with 6-100 μM MTCF, 96 h) was “partially reversed the growth inhibition”.

With CCCSC[C@H]1O[C@@H](n2cnc3c2N=CNC[C@H]3O)C[C@@H]1O [(8R)-PrT-2′d-CF, 5′-propylthio-2′-deoxycoformycin] the “inhibition of HpAFLDA (in words)” value [7] was “showed some inhibition”.

In the case of Nc1ncnc2c1ncn2[C@@H]1O[C@H](CSCC[C@H](N)C(=O)O)[C@@H](O)[C@H]1O [SAH, S-adenosylhomocysteine], the Km [1, 15] is reported as 220 ± 50 µM and the kcat [1, 15] is reported as 0.12 ± 0.02 s⁻¹.

For O[C@@H]1CNC=Nc2c1ncn2[C@H]1C[C@H](O)[C@@H](CSc2ccccc2)O1 [(8R)-PhT-2′d-CF, 5′-phenylthio-2′-deoxycoformycin], the “inhibition of HpAFLDA (in words)” value [7] was “showed some inhibition”.

For CSC[C@H]1O[C@@H](n2cnc3c2N=CNC[C@H]3O)C[C@@H]1O [(8R)-MT-2′d-CF, 5′-methylthio-2′-deoxycoformycin], the “inhibition of HpAFLDA activity” value ([7]; even at 10 μM) was “did not inhibit”.

For CCCCSC[C@H]1CN(Cc2c[nH]c3c(N)ncnc23)C[C@@H]1O [BTDIA, BuT-DADMe-ImmA], the “menaquinone-6 concentrations in lipid extracts” value ([10]; BTDIA at 14 nM, p < 0.005) was “decreased significantly” and the “cellular DHFL concentrations” value ([10]; BTDIA at its half-maximal inhibitory concentration (14 nM)) was “Significant decreases”.

In the case of CSC[C@H]1O[C@@H](n2cnc3c2N=CNC[C@H]3O)[C@H](O)[C@@H]1O [(8R)-MTCF, 5′-methylthiocoformycin], the “type of inhibition of HpAFLDA” value ([7]; second phase of inhibition after reaction for 30 min) is reported as “slow-onset inhibitor” and the IC50 ([9]; read-out: IC50, H. pylori growth, liquid medium, 72 h, microaerophilic, 37 °C) is reported as 14 ± 1 µM.

For Nc1ncnc2c1ncn2[C@@H]1O[C@H](CO)[C@@H](O)[C@H]1O [adenosine], the “fold difference of kcat/Km between AFL and adenosine” value [1] was 26 fold.

B1: HpAFLDA (jhp0252) (Helicobacter pylori J99) (protein)
chain: MQEIIGASLVFLCNEKCEVLEDYGVVFDEKIVEIGDYHNLTLKYPHLKAQFFENSVLLPAFINAHTHFEFSNNKASFDYGSFSGWLGSVLNNGGAILENCQGAIQNAIMAQLKSGVGSVGAISNHLIEVNLLKESPLNAVVFLEFLGSSYSLEKLKAFEAKFKELKDLEDQKLKAALAVHAPYSVQKDMALSVIQLAKDSQSLLSTHFLESLEELEWVENSKGWFENFYQRFLKESNFTSLYEGANDYIDMFKDTHTLFVHNQFASLEALKRIKSQVKNAFLITCPFSNRLLSGKALDLERVREAGLSVSVATDGLSSNISLSLLDELRAFLLSHNMPLLELAKIALLGATRHGAKALALNNGEIETNKRADLSVFGFNEKFTKEQAILQFLLHAKEVERLFLGGKRVI
Molecule B1 has a kcat [11] of 1.6 ± 0.3 s⁻¹, a kcat/Km [11] of 12000 M⁻¹ s⁻¹ and a Km [12] of 170 ± 40 µM. It also gave a kcat [12] of 0.44 ± 0.06 s⁻¹, a kcat/Km [12] of 2600 M⁻¹ s⁻¹ and a Km [13] of 9 ± 1 µM. For the same molecule, the kcat [13] was 0.62 ± 0.03 s⁻¹ and the kcat/Km [13] was 68000 M⁻¹ s⁻¹.

B2: HpMTAN (Helicobacter pylori J99) (protein)
chain: MQKIGILGAMREEITPILELFGVDFEEIPLGGNVFHKGVYHNKEIIVAYSKIGKVHSTLTTTSMILAFGVQKVLFSGVAGSLVKDLKINDLLVATQLVQHDVDLSAFDHPLGFIPESAIFIETSGSLNALAKKIANEQHIALKEGVIASGDQFVHSKERKEFLVSEFKASAVEMEGASVAFVCQKFGVPCCVLRSISDNADEKAGMSFDEFLEKSAHTSAKFLKSMVDEL
B2 showed a Km [14] of 1.6 ± 0.3 µM, a kcat [14] of 0.022 ± 0.02 s⁻¹ and a kcat/Km [14] of 14000 M⁻¹ s⁻¹.
